The text below walks through data of ChEMBL document CHEMBL1124098, “N-terminal requirements of small peptide anticoagulants based on hirudin54-65” (J Med Chem, 1988).

Starred links: 1 amine or outer side, 2 acyl side, 3 side chain; linkers in the order of their positions; H or OH if unused. Non-standard residues stand in square brackets, D forms with d. Residues, ends and D or L forms follow the SMILES beside them. *: point of attachment. Hydrocinnamoyl = O=C(CCc1ccccc1)*; Phg = N[C@H](C(=O)O)c1ccccc1; Suc = O=C(CCC(=O)[*:2])[*:1]; X1 = O=C(/C=C/c1ccccc1)*; Bz = O=C(c1ccccc1)*

The experiment can be described thus: In vitro Inhibition of fibrin clot formation relative to a blank control after thrombin addition to plasma in human. In kind it is functional, cell-free. The method in brief: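 Fasted donor human plasma collected in 0.1% EDTA (final), filter-sterilized, stored at -20 °C. Bovine thrombin (0.2 pmol) preincubated with peptide 10 min at 24 °C. Then 1:10 diluted plasma in NaCl/sodium phosphate was added. Buffer pH 7.4 with 0.1% BSA.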

Regarding `CC[C@H](C)[C@H](NC(=O)[C@H](CCC(=O)O)NC(=O)[C@H](CCC(=O)O)NC(=O)c1ccccc1)C(=O)N1CCC[C@H]1C(=O)N[C@@H](CCC(=O)O)C(=O)N[C@@H](CCC(=O)O)C(=O)N[C@@H](Cc1ccc(O)cc1)C(=O)N[C@@H](CC(C)C)C(N)=O` (Bz-EEIPEEYL-NH2), the IC50 – broadly, the concentration that inhibits the measured activity by half – is over 250 µM.
The molecule `CC[C@H](C)[C@H](NC(=O)[C@H](CCC(=O)O)NC(=O)[C@H](CCC(=O)O)NC(=O)[C@@H](NC(=O)[C@H](CC(=O)O)NC(=O)CN)c1ccccc1)C(=O)N1CCC[C@H]1C(=O)N[C@@H](CCC(=O)O)C(=O)N[C@@H](CCC(=O)O)C(=O)N[C@@H](Cc1ccc(O)cc1)C(=O)N[C@@H](CC(C)C)C(=O)N[C@@H](CCC(N)=O)C(=O)O` (H-GD[Phg]EEIPEEYLQ-OH) had a half-maximal inhibitory concentration (IC50) of over 250 µM.
`CC[C@H](C)[C@H](NC(=O)[C@H](CCC(=O)O)NC(=O)[C@H](CCC(=O)O)NC(=O)CCc1ccccc1)C(=O)N1CCC[C@H]1C(=O)N[C@@H](CCC(=O)O)C(=O)N[C@@H](CCC(=O)O)C(=O)N[C@@H](Cc1ccc(O)cc1)C(=O)N[C@@H](CC(C)C)C(N)=O` (Hydrocinnamoyl-EEIPEEYL-NH2): the half-maximal inhibitory concentration (IC50) was over 250 µM.
In turn, `CC[C@H](C)[C@H](NC(=O)[C@H](CCC(=O)O)NC(=O)[C@H](CCC(=O)O)NC(=O)[C@H](Cc1ccccc1)NC(=O)CCC(=O)O)C(=O)N1CCC[C@H]1C(=O)N[C@@H](CCC(=O)O)C(=O)N[C@@H](CCC(=O)O)C(=O)N[C@@H](Cc1ccc(O)cc1)C(=O)N[C@@H](CC(C)C)C(=O)N[C@@H](CCC(N)=O)C(=O)O` (Suc-FEEIPEEYLQ-OH) returned an IC50 of 1.7 µM.
With `CC[C@H](C)[C@H](NC(=O)[C@H](CCC(=O)O)NC(=O)[C@H](CCC(=O)O)NC(=O)/C=C/c1ccccc1)C(=O)N1CCC[C@H]1C(=O)N[C@@H](CCC(=O)O)C(=O)N[C@@H](CCC(=O)O)C(=O)N[C@@H](Cc1ccc(O)cc1)C(=O)N[C@@H](CC(C)C)C(N)=O` (X1-EEIPEEYL-NH2), the IC50 was over 250 µM.
The value for H-FEEIPEEYLQ-OH was 34 µM.
